The results in this text go back to ChEMBL document CHEMBL1765003, “Discovery of (1S,2R,3R)-2,3-dimethyl-2-phenyl-1-sulfamidocyclopropanecarboxylates: novel and highly selective aggrecanase inhibitors” (J Med Chem, 2011).

Each structure is given as a SMILES string.

The target in test [1] is T1, A disintegrin and metalloproteinase with thrombospondin motifs 5 (Homo sapiens, UniProt Q9UNA0).
T1 sequence (Q9UNA0 whole entry): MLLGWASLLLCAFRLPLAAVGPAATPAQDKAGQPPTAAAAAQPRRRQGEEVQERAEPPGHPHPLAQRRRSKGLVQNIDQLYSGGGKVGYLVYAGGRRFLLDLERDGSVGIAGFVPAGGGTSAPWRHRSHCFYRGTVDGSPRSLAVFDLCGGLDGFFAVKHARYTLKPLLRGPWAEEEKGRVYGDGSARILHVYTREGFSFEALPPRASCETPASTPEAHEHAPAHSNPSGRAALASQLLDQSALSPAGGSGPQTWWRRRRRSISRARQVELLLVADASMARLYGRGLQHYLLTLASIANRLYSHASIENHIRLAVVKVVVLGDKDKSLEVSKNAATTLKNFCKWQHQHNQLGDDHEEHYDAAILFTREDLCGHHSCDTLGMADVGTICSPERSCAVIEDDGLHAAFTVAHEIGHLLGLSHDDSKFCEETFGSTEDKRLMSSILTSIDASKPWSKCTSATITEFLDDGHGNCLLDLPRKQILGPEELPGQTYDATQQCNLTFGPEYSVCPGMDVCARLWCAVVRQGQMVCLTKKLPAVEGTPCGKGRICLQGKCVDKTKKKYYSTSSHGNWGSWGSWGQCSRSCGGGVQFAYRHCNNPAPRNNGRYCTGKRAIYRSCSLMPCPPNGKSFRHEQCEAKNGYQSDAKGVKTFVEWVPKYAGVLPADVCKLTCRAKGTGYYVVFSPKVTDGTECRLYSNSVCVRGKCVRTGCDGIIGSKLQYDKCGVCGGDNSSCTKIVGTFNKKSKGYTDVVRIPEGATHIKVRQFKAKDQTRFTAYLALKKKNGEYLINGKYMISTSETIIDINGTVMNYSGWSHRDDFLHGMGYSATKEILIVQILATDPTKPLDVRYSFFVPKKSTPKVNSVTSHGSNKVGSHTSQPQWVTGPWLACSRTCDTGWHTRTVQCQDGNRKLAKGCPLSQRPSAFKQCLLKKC
Briefly: Inhibition of human recombinant aggrecanase 2 after 150 mins by fluorescence plate reader.

Test [2] concerns the target T2, A disintegrin and metalloproteinase with thrombospondin motifs 4 (Homo sapiens, UniProt O75173).
T2 sequence (O75173 whole entry): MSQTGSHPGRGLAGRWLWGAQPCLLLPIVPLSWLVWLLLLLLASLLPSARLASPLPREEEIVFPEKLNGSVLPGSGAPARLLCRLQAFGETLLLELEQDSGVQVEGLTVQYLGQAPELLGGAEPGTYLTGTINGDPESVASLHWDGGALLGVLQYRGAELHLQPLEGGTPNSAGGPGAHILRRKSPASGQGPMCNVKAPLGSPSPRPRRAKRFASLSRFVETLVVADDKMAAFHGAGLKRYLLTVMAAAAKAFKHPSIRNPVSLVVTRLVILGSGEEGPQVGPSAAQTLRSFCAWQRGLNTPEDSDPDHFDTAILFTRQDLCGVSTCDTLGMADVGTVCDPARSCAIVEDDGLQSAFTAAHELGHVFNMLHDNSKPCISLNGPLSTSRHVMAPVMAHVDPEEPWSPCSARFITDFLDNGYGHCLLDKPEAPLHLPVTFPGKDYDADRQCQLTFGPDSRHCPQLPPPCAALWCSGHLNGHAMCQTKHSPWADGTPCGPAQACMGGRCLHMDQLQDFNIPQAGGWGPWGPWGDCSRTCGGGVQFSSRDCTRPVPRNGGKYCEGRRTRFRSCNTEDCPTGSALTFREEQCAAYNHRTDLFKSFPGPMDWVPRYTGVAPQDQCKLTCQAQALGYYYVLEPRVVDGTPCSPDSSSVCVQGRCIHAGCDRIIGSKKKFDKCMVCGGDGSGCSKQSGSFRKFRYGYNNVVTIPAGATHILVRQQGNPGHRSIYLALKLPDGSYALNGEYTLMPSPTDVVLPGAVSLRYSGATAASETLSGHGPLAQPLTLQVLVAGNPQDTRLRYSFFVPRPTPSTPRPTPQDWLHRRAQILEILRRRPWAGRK
Briefly: Inhibition of human recombinant aggrecanase 1 after 150 mins by fluorescence plate reader.

In test [3] the target is Disintegrin and metalloproteinase domain-containing protein 17 (Homo sapiens, UniProt P78536). As to the kind of experiment: Inhibition of human recombinant TACE after 60 mins by fluorescence plate reader. In short, it runs like this: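 rh-TACE at 80 ng/mL with 10 μM MCA-Pro-Leu-Ala-Gln-Ala-Val-Dpa-Arg-Ser-Ser-Ser-Arg-NH₂, in 100 mM Tris-HCl pH 7.5, 150 mM NaCl, 10 mM CaCl₂, 0.05% Brij-35. Inhibitor preincubated for 15 min at 25 °C. Fluorescence (ex 325/em 405 nm) read at 60 min. IC50 from three linear-range points; mean of ≥2.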
Sequence of Disintegrin and metalloproteinase domain-containing protein 17 (P78536 whole entry, the tested form may be a part): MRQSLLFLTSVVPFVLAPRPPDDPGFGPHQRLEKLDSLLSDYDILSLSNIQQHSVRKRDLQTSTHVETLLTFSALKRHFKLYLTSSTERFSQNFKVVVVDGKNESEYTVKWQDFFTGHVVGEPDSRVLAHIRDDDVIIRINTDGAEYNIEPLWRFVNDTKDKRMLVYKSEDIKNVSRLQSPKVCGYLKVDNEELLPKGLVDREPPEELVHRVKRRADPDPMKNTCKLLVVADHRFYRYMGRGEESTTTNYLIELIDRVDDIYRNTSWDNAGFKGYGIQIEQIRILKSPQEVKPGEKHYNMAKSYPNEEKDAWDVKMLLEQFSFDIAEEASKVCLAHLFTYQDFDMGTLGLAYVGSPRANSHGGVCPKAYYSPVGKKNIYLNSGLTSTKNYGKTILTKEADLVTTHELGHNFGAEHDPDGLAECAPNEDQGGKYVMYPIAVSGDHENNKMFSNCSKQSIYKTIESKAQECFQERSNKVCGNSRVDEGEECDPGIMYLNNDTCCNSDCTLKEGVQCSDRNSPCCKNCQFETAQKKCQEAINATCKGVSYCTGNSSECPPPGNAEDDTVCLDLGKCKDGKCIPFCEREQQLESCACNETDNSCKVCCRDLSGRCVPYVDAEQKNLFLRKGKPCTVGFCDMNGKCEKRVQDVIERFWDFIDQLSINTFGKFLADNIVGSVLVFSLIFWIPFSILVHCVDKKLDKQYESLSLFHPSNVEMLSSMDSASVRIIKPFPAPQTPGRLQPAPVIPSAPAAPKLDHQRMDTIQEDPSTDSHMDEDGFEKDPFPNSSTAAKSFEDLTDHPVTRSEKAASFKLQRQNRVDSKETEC

In a further test the target is T3, Interstitial collagenase (Homo sapiens, UniProt P03956).
T3 sequence (P03956 whole entry): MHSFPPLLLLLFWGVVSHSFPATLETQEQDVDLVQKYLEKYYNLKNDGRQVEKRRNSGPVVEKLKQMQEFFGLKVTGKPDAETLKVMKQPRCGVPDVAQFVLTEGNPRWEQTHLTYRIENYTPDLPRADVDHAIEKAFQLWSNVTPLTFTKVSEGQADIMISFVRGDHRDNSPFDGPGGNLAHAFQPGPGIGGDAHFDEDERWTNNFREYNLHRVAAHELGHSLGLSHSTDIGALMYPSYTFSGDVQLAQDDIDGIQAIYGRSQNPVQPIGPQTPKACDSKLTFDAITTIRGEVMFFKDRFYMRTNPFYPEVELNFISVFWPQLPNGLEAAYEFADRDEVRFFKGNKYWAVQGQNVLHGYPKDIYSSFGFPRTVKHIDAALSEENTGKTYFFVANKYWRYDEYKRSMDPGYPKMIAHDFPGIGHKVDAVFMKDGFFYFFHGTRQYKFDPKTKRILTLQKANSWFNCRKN
Briefly: Inhibition of human recombinant MMP1 after 60 mins by fluorescence plate reader. In short, it runs like this:
(§1)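 Recombinant human enzyme at 20 ng/mL with 10 μM MOCAc-Lys-Pro-Leu-Gly-Leu-A2pr(Dnp)-Ala-Arg-NH₂, in 100 mM Tris-HCl pH 7.5, 150 mM NaCl, 10 mM CaCl₂, 0.05% Brij-35. Enzyme pretreated with inhibitor for 15 min at 25 °C, then substrate added. Fluorescence (ex 325, em 405 nm) read at 60 min. IC50 taken from three points in the linear range; mean of ≥2 determinations.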

For test [4], the target named is Matrix metalloproteinase-14 (Homo sapiens, UniProt P50281). As to the kind of experiment: Inhibition of human recombinant MMP14 after 60 mins by fluorescence plate reader. In short, it runs like this:
as §1

The species named for the next test is Homo sapiens. Briefly: Selectivity ratio of IC50 for human recombinant MMP14 to IC50 for human recombinant aggrecanase 2.

In the case of `O=C(NO)c1nc2ccccc2c2c1CN(c1ccc(OCc3ccccc3)cc1)C2=O`, the results for the IC50 in test [1] and in test [2] were 950 nM and 210 nM, respectively.
As to `O=C(NO)[C@@H](NCC1CC1)[C@@H](Cc1cccc(O)c1)C(=O)N[C@H]1c2ccccc2C[C@H]1O`, the IC50 (in general, the point on the concentration scale where inhibition reaches its midpoint) in test [3] was 430 nM; at Interstitial collagenase it was over 10000 nM; in test [4], over 10000 nM; in test [1], 12 nM; in test [2], 3 nM.
Turning to `C[C@@H]1[C@H](c2ccccc2)[C@]1(NS(=O)(=O)N1CCN(c2ccc(Cl)cc2)[C@@H](C)C1)C(=O)O`, the IC50 in test [3] is over 10000 nM; at Interstitial collagenase, over 10000 nM; in test [4], 2500 nM; in test [1] it was 47 nM. The Ratio IC50 in the test listed under Homo sapiens was 10.
For `C[C@@H]1CN(S(=O)(=O)N[C@@]2(C(=O)O)[C@H](C)[C@@H]2c2ccccc2)CCN1c1ccc(Cl)cc1`, the IC50 in test [3] is over 10000 nM; at Interstitial collagenase, over 10000 nM; in test [4] it was 2100 nM; in test [1], 37 nM. Further, the Ratio IC50 in the test filed under Homo sapiens worked out at 10.
As to `CC1(C)C[C@@H](O)CN(S(=O)(=O)c2ccc(OCc3ccc(Cl)cc3Cl)cc2)[C@H]1C(=O)NO`, the IC50 in test [1] came to 1.4 nM; in test [2], 1.1 nM.
Turning to `C[C@@H]1[C@H](c2ccccc2)[C@]1(NS(=O)(=O)N1CCn2c(cc3cc(Cl)ccc32)C1)C(=O)O`, the IC50 in test [3] is over 10000 nM; on Interstitial collagenase it was over 10000 nM; in test [4], 420 nM; in test [1], 39 nM.
In the case of `C[C@@H]1[C@H](c2ccccc2)[C@]1(NS(=O)(=O)c1cc2nn3cc(Cl)ccc3c2s1)C(=O)O`, the concentration for half-maximal inhibition (IC50) in test [3] was over 10000 nM; at Interstitial collagenase, 1300 nM; in test [4], 100 nM; in test [1], 29 nM.
For the compound `C[C@@H]1[C@H](c2ccccc2)[C@]1(NS(=O)(=O)N1CCn2c(nc3ccccc32)C1)C(=O)O`, the IC50 is over 10000 nM in test [3], over 10000 nM at Interstitial collagenase, 2200 nM in test [4] and 92 nM in test [1].
Turning to `C[C@@H]1[C@H](c2ccccc2)[C@]1(NS(=O)(=O)c1cc2[nH]c3cc(F)ccc3c2s1)C(=O)O`, the IC50 in test [3] amounted to 1100 nM; on Interstitial collagenase, 230 nM; in test [4], 8 nM; in test [1] it was 8.3 nM.
For `C[C@@H]1CN(S(=O)(=O)N[C@@]2(C(=O)O)[C@H](C)[C@@H]2c2ccccc2)CCN1c1ccc(F)cc1` the same measures were over 10000 nM, over 10000 nM, over 10000 nM and 180 nM.
With `CC(C)(NC(=O)[C@H](CCC(=O)O)NC(=O)c1ccc(-c2ccccc2)cc1)c1ccccc1`, the IC50 came out at 1100 nM in test [1] and 210 nM in test [2].
`C[C@@H]1CN(S(=O)(=O)N[C@@]2(C(=O)O)[C@H](C)[C@@H]2c2ccccc2)CCN1c1cc(C(F)F)on1`: the concentration for half-maximal inhibition (IC50) in test [3] is over 10000 nM; at Interstitial collagenase it was over 10000 nM; in test [4], 5400 nM; in test [1], 27 nM. Further, the Ratio IC50 in the test listed under Homo sapiens was 200.
